From ChEMBL document CHEMBL4196168 (J Med Chem, 2018)
Active and inactive are the calls of the source. The rule behind the calls is not given here.

Key:
[1] = biological target: Transthyretin (Homo sapiens) (UniProt P02766); test: Binding affinity to transthyretin (unknown origin) assessed as free energy changes by ITC method
[2] = biological target: Transthyretin (Homo sapiens) (UniProt P02766); test: Binding affinity to transthyretin in human serum assessed as protein occupancy at 2:1 compound to TTR ratio by fluorescent probe exclusion assay
[3] = biological target: Transthyretin (Homo sapiens) (UniProt P02766); test: Binding affinity to transthyretin in human serum assessed as protein stabilization at 2:1 compound to TTR ratio after 72 hrs by Western blot
[4] = biological target: Transthyretin (Homo sapiens) (UniProt P02766); test: Binding affinity to transthyretin (unknown origin) in pH 7.4 PBS buffer assessed as protein occupancy at 1:1 compound to TTR ratio by fluorescent probe exclusion assay
[5] = biological target: Transthyretin (Homo sapiens) (UniProt P02766); test: Binding affinity to transthyretin (unknown origin) assessed as free enthalpy changes by ITC method
[6] = biological target: Transthyretin (Homo sapiens) (UniProt P02766); test: Binding affinity to transthyretin (unknown origin) assessed as free TdeltaS changes by ITC method
[7] = biological target: Transthyretin (Homo sapiens) (UniProt P02766); conditions: 10 uM
[8] = biological target: T1, Albumin (Homo sapiens, UniProt P02768); test: Binding affinity to human serum albumin assessed as compound level bound to protein at 30 uM measured 124 hrs after dialysis; format: ADME; conditions: isolated protein, 24 h, in the assay text read “24 hrs” for “124 hrs”
T1 sequence (P02768 whole entry): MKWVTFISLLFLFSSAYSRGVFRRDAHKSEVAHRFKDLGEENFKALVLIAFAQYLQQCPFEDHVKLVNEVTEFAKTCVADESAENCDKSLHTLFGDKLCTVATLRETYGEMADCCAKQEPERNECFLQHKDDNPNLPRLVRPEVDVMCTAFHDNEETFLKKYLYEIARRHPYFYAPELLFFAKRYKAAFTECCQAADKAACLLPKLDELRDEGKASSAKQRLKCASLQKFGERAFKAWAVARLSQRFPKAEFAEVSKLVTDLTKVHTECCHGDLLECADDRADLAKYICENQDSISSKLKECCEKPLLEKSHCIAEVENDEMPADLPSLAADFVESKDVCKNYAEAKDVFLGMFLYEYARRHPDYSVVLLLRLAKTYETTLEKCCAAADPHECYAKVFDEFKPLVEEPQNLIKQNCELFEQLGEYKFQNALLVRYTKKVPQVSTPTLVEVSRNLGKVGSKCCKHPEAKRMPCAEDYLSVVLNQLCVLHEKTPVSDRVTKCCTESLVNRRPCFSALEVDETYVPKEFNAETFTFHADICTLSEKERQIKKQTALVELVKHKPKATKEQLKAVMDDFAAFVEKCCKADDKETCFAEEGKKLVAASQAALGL
Method in brief: (§1)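 Compound (30 μM) preincubated 1 hr at 37 °C with purified human serum albumin (600 μM) in 10 mM sodium phosphate, 100 mM KCl, 1 mM EDTA, pH 7.6; gel filtration, then dialysis against buffer 24 hr at room temperature; albumin-bound compound quantified by HPLC at time zero and after dialysis; mean ± SD, n = 3.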

[9] = biological target: Transthyretin (Homo sapiens) (UniProt P02766); conditions: 10 uM; remark: listed apart in the source
[10] = biological target: T1, Albumin; test: Binding affinity to human serum albumin; format: ADME
[11] = biological target: T2, Transthyretin (Canis lupus familiaris) (UniProt A0A8I3NFK0); test: Binding affinity to transthyretin in dog serum assessed as protein stabilization at 10 uM by Western blot
Method in brief: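 Pooled dog serum with compound (10 μM) or DMSO acidified in acetate buffer pH 4.0 for 0 and 72 h, glutaraldehyde crosslinked, SDS-PAGE, immunoblotted with anti-TTR antiserum (1:2,000); tetramer band intensity expressed relative to DMSO control at 0 hr; mean ± SD, n = 3.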

[12] = biological target: T2, Transthyretin (Canis lupus familiaris); test: Binding affinity to transthyretin in dog serum assessed as protein occupancy at 10 uM by fluorescent probe exclusion assay
Method in brief: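 Pooled commercial beagle dog serum (TTR 4.6 μM) with compound (10 μM, from DMSO stock) and FPE probe (final 3.6 μM); fluorescence ex 328/em 384 nm read for 6 hr at rt; % occupancy at 3 hr versus probe-alone DMSO control; mean ± SD, n = 4.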

[13] = biological target: Transthyretin (Homo sapiens) (UniProt P02766); test: Binding affinity to transthyretin (unknown origin) in human serum assessed as protein occupancy at 200 uM by fluorescent probe exclusion assay
[14] = Cmax in human at 80 mg qd; format: ADME, organism-based; design: dose 80 mg; conditions: in vivo
[15] = biological target: Transthyretin (Homo sapiens) (UniProt P02766); conditions: 10 uM; remark: listed apart in the source
[16] = biological target: Transthyretin (Homo sapiens) (UniProt P02766); conditions: 10 uM; remark: listed apart in the source
[17] = biological target: T1, Albumin; test: Binding affinity to human serum albumin assessed as compound level bound to protein at 30 uM measured immediately after gel filtration; format: ADME; conditions: isolated protein; method in brief: as §1
[18] = biological target: Transthyretin (Homo sapiens) (UniProt P02766); conditions: 10 uM; remark: listed apart in the source
[19] = tested on: Canis familiaris; test: In-vivo binding affinity to transthyretin in beagle dog serum assessed as protein occupancy measured on day 7 at 50 to 200 mg/kg/day dosed daily via oral gavage for 7 days by fluorescent probe exclusion assay; format: functional, Canis lupus familiaris
Method in brief: (§2)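 Male and female beagle dogs gavaged daily 7 days with vehicle (6M/6F) or compound in 0.5% methylcellulose at 50 (2M/2F), 100 (2M/2F) or 200 mg/kg (6M/6F); jugular serum taken pre-dose day 1, pre-dose day 7 and 1 hr post-dose day 7; TTR occupancy by serum FPE assay, read at 3 hr.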

[20] = tested on: Canis familiaris; test: In-vivo binding affinity to transthyretin in beagle dog serum assessed as protein occupancy 5 mg/kg/day […] dosed as single administration via oral gavage; format: functional, organism-based; conditions: Canis lupus familiaris
Method in brief: (§3)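 Beagle dogs (2M/2F per group) received one oral gavage dose of 5 or 20 mg/kg in 0.5% methylcellulose; serum collected pre-dose and at 2, 4, 6, 8, 12, 24 hr; compound level by LCMS and TTR occupancy by FPE assay in serum (probe plus DMSO added).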

[21] = tested on: Canis familiaris; test: In-vivo binding affinity to transthyretin in beagle dog serum assessed as protein occupancy 20 mg/kg/day […] dosed as single administration via oral gavage; format: functional, organism-based; conditions: Canis lupus familiaris; method in brief: as §3
[22] = biological target: T1, Albumin; test: Binding affinity to human serum albumin by ITC method; format: ADME
[23] = tested on: Canis familiaris; test: In-vivo binding affinity to transthyretin in beagle dog serum assessed as protein occupancy measured at 1 hr post dose on day 7 at 50 to 200 mg/kg/day dosed daily via oral gavage for 7 days by fluorescent probe exclusion assay; format: functional, Canis lupus familiaris; method in brief: as §2
[24] = tested on: Canis familiaris; test: In-vivo binding affinity to transthyretin in beagle dog serum assessed as protein occupancy at 50 to 200 mg/kg/day dosed daily via oral gavage for 7 days by fluorescent probe exclusion assay; format: functional, organism-based; conditions: Canis lupus familiaris; method in brief: as §2
[25] = biological target: Transthyretin (Homo sapiens) (UniProt P02766); conditions: 20 uM
[26] = Cmax in human at 250 mg bid; format: ADME, organism-based; design: dose 250 mg; conditions: in vivo

| deltaG [1] | Occ [2] | Activity [3] | Occ [4] | deltaH [5] | TdeltaS [6] | Structure (SMILES) | further results |
| --- | --- | --- | --- | --- | --- | --- | --- |
| -8.99 kcal/mol | 63.2% | 70.4% | 38.5% | -6.49 kcal/mol | 2.5 kcal/mol | COC(=O)c1ccc(F)c(OCCCc2c(C)n[nH]c2C)c1 | – |
| -9.61 kcal/mol | 75.9% | 86.7% | 58.3% | -9.82 kcal/mol | -0.21 kcal/mol | Cc1n[nH]c(C)c1CCCOc1cc(C(=O)O)ccc1I | – |

Second part, the compound before the results:

| Structure (SMILES) | deltaG [1] | Occ [2] | Activity [3] | Occ [4] | deltaH [5] | TdeltaS [6] | further results |
| --- | --- | --- | --- | --- | --- | --- | --- |
| CCc1n[nH]c(CC)c1CCCOc1cc(C(=O)O)ccc1F | -8.1 kcal/mol | 20.8% | 23.2% | 17.2% | -2.1 kcal/mol | 6 kcal/mol | – |
| O=C(O)c1ccc2nc(-c3cc(Cl)cc(Cl)c3)oc2c1 | – | 49% | 41.5% | 49.9% | -5 kcal/mol | 6.39 kcal/mol | Occ [7]: 68.2%; PB [8]: 18.8 µM; Occ [9]: 41.5%; Kd [10]: 2.5 µM; Activity [11]: Active; Activity [12]: Active; Occ [13]: 65%; Cmax [14]: 20 µM; Occ [15]: Active; Occ [16]: Active; PB [17]: 24.1 µM; Occ [18]: Active |
| Cc1n[nH]c(C)c1CCCOc1cc(C(=O)O)ccc1F [ACORAMIDIS] | – | – | – | – | – | – | PB [8]: 7.8 µM; Activity [11]: Active; Occ [19]: 81 - 94%; Activity [12]: Active; Activity [20]: Active; Activity [21]: Active; Kd [22]: 8 µM; PB [17]: 18.3 µM; Occ [23]: >97%; Activity [24]: Dose-dependent effect |
| O=C(O)c1cc(-c2ccc(F)cc2F)ccc1O [DIFLUNISAL] | – | – | – | 28.7% | -8.38 kcal/mol | 0.34 kcal/mol | Occ [25]: 65%; Cmax [26]: 200 µM |
| Cc1nn(C)c(C)c1CCCOc1cc(C(=O)O)ccc1F | -9 kcal/mol | 43% | 32.1% | 29.7% | -4.73 kcal/mol | 4.27 kcal/mol | – |
